Screens deposited in PubChem BioAssay by Broad Institute.
SIRT5 inh – SIRT5 desuccinylase inhibitors, primary screen, biochemical, fluorescence imaging, single point, set 5; 330,000 compounds, 1.1% hits; Purified SirT5, succinyl-peptide AMC, trypsin-coupled fluorescence; NAD-dependent protein deacylase sirtuin-5, mitochondrial (Homo sapiens), Q9NXA8; inhibition, % at 15 µM; AID 652115, 2013; in the data active = inhibition above about 15%
Target sequence (Q9NXA8 whole entry, looked up): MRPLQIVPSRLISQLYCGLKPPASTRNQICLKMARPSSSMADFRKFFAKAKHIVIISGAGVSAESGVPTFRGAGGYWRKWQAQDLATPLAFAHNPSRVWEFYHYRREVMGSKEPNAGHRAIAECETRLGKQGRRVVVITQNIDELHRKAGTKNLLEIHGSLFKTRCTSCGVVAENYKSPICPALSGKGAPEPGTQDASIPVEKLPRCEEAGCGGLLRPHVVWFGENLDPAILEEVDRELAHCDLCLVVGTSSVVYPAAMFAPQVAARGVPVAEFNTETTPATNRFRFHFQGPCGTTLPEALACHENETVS
Cneo AK release – Cryptococcus neoformans cell lysis inducers, primary screen, AK release luminescence, single concentration; C. neoformans lysis, adenylate kinase release luminescence, 4 h; normalised: neutral wells 0, clomiphene wells 100; lysis activity, % at 15 µM; 360,000 compounds, 0.2% hits; AID 651654, 2012;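 active = mean lysis activity across replicates of at least 80%, whatever share of replicates individually reach that level; inactive = mean lysis activity below 80%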
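Test system: log-phase Cryptococcus neoformans yeast cells. Input: 5 × 10^6 yeast cells/mL. Medium: fresh YPD growth medium. Doses: single dose. Incubation: static 4 h at 37 °C with compound, 1 h detection. Measured by: luminescent adenylate kinase detection reagent. Read-out: signal increase indicating cell lysis. Benchmarks: Clomiphene.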
PGC1a acetyl inh – inhibitors of PGC1a acetylation signal, primary screen, cell-based, U2OS, AlphaScreen, inhibitor mode; inhibition, % at 15.6 µM; 350,000 compounds, 0.17% hits; AlphaScreen anti-acetyl-lysine; with virally co-expressed GCN5 acetyltransferase;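 active = every replicate shows inhibition of at least 40%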
S100A4 MyoIIA – inhibitors of S100A4-myosin IIA peptide binding, primary screen, biochemical, fluorescence polarization, TAMRA-MyoIIA peptide; Protein S100-A4 (Homo sapiens), P26447; inhibition, % at 10.7 µM; 360,000 compounds, 0.14% hits;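 active = mean inhibition of at least 70% across replicates, with every replicate also reaching that level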
Target sequence (P26447 whole entry, looked up): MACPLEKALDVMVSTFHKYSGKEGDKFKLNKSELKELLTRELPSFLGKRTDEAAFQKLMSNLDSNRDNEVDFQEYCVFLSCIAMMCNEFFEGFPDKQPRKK
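Material: S100A4 monomer protein / Buffer or medium: 50 mM HEPES pH 7.2, 10 mM CaCl2, 100 mM KCl / Times: 5 min incubation before reading / Benchmarks: neutral control DMSO, positive control TFP / Reagent: labelled myosin peptide probe, 5 nM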
Ecoli rRNA inh – reduced GFP signal of wild-type E. coli, primary screen, bacterial rRNA inhibitor project, GFP/RFP fluorescence, OD600, single point; E. coli WT GFP vs humanized-ribosome RFP mutants, 24 h; hits give low values; DMSO median 0, no signal -100; 350,000 compounds, 1.6% hits; AID 720706, 2013; GFP signal change (wild-type ribosome), % (concentration not given with the values);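 active = significant combined selectivity score with lowered wild-type GFP, culture density cut under 30%, mutant RFP and density less affected; inactive = any of these conditions unmet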
C2C12 statin – suppressors of statin myotoxicity in C2C12 myotubes, primary screen, cell-based, single point, plate reader; AID 602340, 2012; 330,000 compounds, 0.78% hits; rescue of ATP level, % at 7.49 µM; C2C12 myotubes + simvastatin, ATP luminescence, 48 h; scaled: DMSO 0, geranylgeraniol control 100;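 active = mean ATP rescue above about 67%, or every replicate alone reaching that limit, limit read from the data, passing the limit was not always enough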;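 note: myotubes were challenged with 10 µM simvastatin during compound exposure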
Numbers stand for hits. Rows were chosen to be rich in hits. Some 3% of all compounds tested hit in one or more screens of this group.

O=C(NC[C@@H]1[C@@H](c2ccccc2)[C@@H](CO)N1C(=O)Cc1cccnc1)C1CC1 was read as SIRT5 inh 17, Cneo AK release inactive, PGC1a acetyl inh inactive, S100A4 MyoIIA inactive, Ecoli rRNA inh inactive and C2C12 statin inactive.
`Cc1cccc2cc(CN(CCCN(C)C)C(=S)NCCc3ccccc3)c(=O)[nH]c12` gave SIRT5 inh inactive, Cneo AK release inactive, PGC1a acetyl inh inactive, S100A4 MyoIIA inactive, Ecoli rRNA inh -17 and C2C12 statin inactive.
For CCn1c(=O)c([N+](=O)[O-])c(N2CCSCC2)c2ccccc21 the results were SIRT5 inh inactive, Cneo AK release inactive, PGC1a acetyl inh inactive, S100A4 MyoIIA inactive, Ecoli rRNA inh -34 and C2C12 statin inactive.
For CCn1ncc(Br)c1C(=O)Nc1cccc(F)c1 the results were SIRT5 inh inactive, PGC1a acetyl inh inactive, S100A4 MyoIIA inactive and Ecoli rRNA inh inactive.
COCC#Cc1ccc2c(c1)O[C@@H](CN(C)S(=O)(=O)c1cccc(OC)c1)[C@@H](C)CN([C@@H](C)CO)S2(=O)=O was read as SIRT5 inh inactive, Cneo AK release inactive, PGC1a acetyl inh inactive, S100A4 MyoIIA inactive, Ecoli rRNA inh inactive and C2C12 statin inactive.
C[C@@]12CCC=C[C@H]1[C@H](c1ccc3ccccc3c1Br)N(Cc1ccccc1)C2=O was read as Cneo AK release inactive, PGC1a acetyl inh inactive, S100A4 MyoIIA inactive, Ecoli rRNA inh inactive and C2C12 statin 78.
Screening COc1ccc2c3c(n(C)c2c1)[C@@H](CO)N(C(=O)C1CCCCC1)CC31CCN(C(=O)c2ccncc2)CC1 returned PGC1a acetyl inh inactive, S100A4 MyoIIA inactive and Ecoli rRNA inh inactive.
For O=C(CCN1CCCCC1)NCC[C@@H]1CC[C@@H](NC(=O)C2CCCC2)[C@H](CO)O1 the results were SIRT5 inh inactive, Cneo AK release inactive, PGC1a acetyl inh inactive, S100A4 MyoIIA inactive, Ecoli rRNA inh inactive and C2C12 statin inactive.
`C[C@H](CO)N1C[C@H](C)[C@@H](CN(C)Cc2ccc3c(c2)OCO3)Oc2cc(-c3cccc(C(=O)N(C)C)c3)ccc2S1(=O)=O` gave SIRT5 inh 17.8, Cneo AK release inactive, PGC1a acetyl inh inactive, S100A4 MyoIIA inactive, Ecoli rRNA inh inactive and C2C12 statin inactive.
C[C@@H]1CN([C@@H](C)CO)S(=O)(=O)c2ccc(-c3cncnc3)cc2O[C@@H]1CN(C)C(=O)C1CCC1 was read as SIRT5 inh inactive, Cneo AK release inactive, PGC1a acetyl inh inactive, S100A4 MyoIIA inactive, Ecoli rRNA inh inactive and C2C12 statin inactive.
For [N-]=[N+]=NCCNC(=O)Nc1ccccc1 the results were SIRT5 inh inactive, Cneo AK release inactive, PGC1a acetyl inh inactive and S100A4 MyoIIA inactive.
Screening Nc1ccccc1SCC(=O)N1CCc2ccccc21 returned Cneo AK release inactive, PGC1a acetyl inh inactive and C2C12 statin inactive.
`CC(C)NC(=O)Nc1ccc2c(c1)C(=O)N([C@@H](C)CO)C[C@@H](C)[C@H](CN(C)C(=O)NC(C)C)OCCCC[C@H](C)O2` gave SIRT5 inh inactive, Cneo AK release inactive, PGC1a acetyl inh inactive, S100A4 MyoIIA inactive and Ecoli rRNA inh inactive.
Cc1ccc(S(=O)(=O)Nc2ccc3c(c2)C(=O)N([C@H](C)CO)C[C@@H](C)[C@@H](CN(C)S(=O)(=O)c2ccc(C)cc2)O3)cc1 was read as SIRT5 inh inactive, Cneo AK release inactive, PGC1a acetyl inh inactive, S100A4 MyoIIA inactive, Ecoli rRNA inh inactive and C2C12 statin inactive.
For Cc1[nH]c2ccccc2c1C(=O)/C=C/c1ccccc1 the results were Cneo AK release inactive, PGC1a acetyl inh 71 and C2C12 statin inactive.
For COc1cccc(C(=O)Oc2c(Br)cc(Br)cc2/C=N/NC(=O)c2cc(C)[nH]n2)c1 the results were SIRT5 inh inactive, PGC1a acetyl inh inactive, S100A4 MyoIIA inactive and Ecoli rRNA inh -20.
For C=Cc1ccc(COC(=O)c2cn(CC)c3nc(C)ccc3c2=O)cc1 the results were SIRT5 inh inactive, Cneo AK release inactive, PGC1a acetyl inh inactive, S100A4 MyoIIA inactive, Ecoli rRNA inh inactive and C2C12 statin inactive.
O=C(C1CCCCC1)N1C[C@H]2[C@@H](c3ccccc31)[C@H](CO)N2CC1CCOCC1 was read as SIRT5 inh inactive, Cneo AK release inactive, PGC1a acetyl inh inactive, S100A4 MyoIIA inactive, Ecoli rRNA inh inactive and C2C12 statin inactive.
`COc1cc2[nH]c3c(Cl)ncnc3c2cc1OC` gave Cneo AK release inactive, PGC1a acetyl inh inactive and C2C12 statin inactive.
`O=C(NC1Cc2ccccc2C1)[C@H]1[C@H](CO)[C@H]2Cn3c(ccc(C4=CCCCC4)c3=O)[C@@H]1N2` gave SIRT5 inh inactive, Cneo AK release inactive, Ecoli rRNA inh inactive and C2C12 statin inactive.
Screening Nc1ccccc1C(=O)NNc1c2ccccc2nc2ccccc12 returned SIRT5 inh inactive, Cneo AK release inactive, PGC1a acetyl inh inactive, S100A4 MyoIIA inactive and Ecoli rRNA inh -20.
`S=c1[nH]c2cc(Cl)ccc2s1` gave SIRT5 inh inactive, PGC1a acetyl inh inactive, S100A4 MyoIIA inactive and Ecoli rRNA inh -25.5.
CCC(=O)N1C[C@@H](C)[C@@H](OC)CN(C)C(=O)c2cc(NC(=O)C3CCOCC3)ccc2OC[C@H]1C was read as Cneo AK release inactive, PGC1a acetyl inh inactive, S100A4 MyoIIA inactive, Ecoli rRNA inh inactive and C2C12 statin inactive.
For COc1cccc(C(=O)Oc2ccc(/C=N/NC(=O)c3ccncc3)cc2OC)c1 the results were SIRT5 inh 21, Cneo AK release inactive, PGC1a acetyl inh inactive, S100A4 MyoIIA inactive, Ecoli rRNA inh inactive and C2C12 statin inactive.
